In ChEMBL document CHEMBL4152382, “Discovery of Tarantula Venom-Derived NaV1.7-Inhibitory JzTx-V Peptide 5-Br-Trp24 Analogue AM-6120 with Systemic Block of Histamine-Induced Pruritis” (J Med Chem, 2018):
Active and inactive are the calls of the source. No cut-off for these calls is given here.

Assays:
Mus musculus [1] = experiment: In vivo inhibition of Nav1.7 in C57/BL6 mouse model of histamine-induced pruritis assessed as reduction in scratching bouts at 10 mg/kg, […] dosed 2 hrs before histamine challenge and measured for 15 mins relative to control; format: functional
[2] = Inhibition of TTX-resistant sodium channel-mediated currents in C57/BL6 mouse DRG neurons by whole cell manual patch clamp assay; settings: C57/BL6, DRG neuron
[3] = biological target: Sodium channel protein type 9 subunit alpha (Homo sapiens, UniProt Q15858); experiment: Inhibition of human Nav1.7 expressed in HEK293 cells at holding potential of -125 mV […] by patchxpress-based electrophysiology assay; format: cell-based
Sequence of Sodium channel protein type 9 subunit alpha (Homo sapiens, UniProt Q15858) (Q15858 whole entry): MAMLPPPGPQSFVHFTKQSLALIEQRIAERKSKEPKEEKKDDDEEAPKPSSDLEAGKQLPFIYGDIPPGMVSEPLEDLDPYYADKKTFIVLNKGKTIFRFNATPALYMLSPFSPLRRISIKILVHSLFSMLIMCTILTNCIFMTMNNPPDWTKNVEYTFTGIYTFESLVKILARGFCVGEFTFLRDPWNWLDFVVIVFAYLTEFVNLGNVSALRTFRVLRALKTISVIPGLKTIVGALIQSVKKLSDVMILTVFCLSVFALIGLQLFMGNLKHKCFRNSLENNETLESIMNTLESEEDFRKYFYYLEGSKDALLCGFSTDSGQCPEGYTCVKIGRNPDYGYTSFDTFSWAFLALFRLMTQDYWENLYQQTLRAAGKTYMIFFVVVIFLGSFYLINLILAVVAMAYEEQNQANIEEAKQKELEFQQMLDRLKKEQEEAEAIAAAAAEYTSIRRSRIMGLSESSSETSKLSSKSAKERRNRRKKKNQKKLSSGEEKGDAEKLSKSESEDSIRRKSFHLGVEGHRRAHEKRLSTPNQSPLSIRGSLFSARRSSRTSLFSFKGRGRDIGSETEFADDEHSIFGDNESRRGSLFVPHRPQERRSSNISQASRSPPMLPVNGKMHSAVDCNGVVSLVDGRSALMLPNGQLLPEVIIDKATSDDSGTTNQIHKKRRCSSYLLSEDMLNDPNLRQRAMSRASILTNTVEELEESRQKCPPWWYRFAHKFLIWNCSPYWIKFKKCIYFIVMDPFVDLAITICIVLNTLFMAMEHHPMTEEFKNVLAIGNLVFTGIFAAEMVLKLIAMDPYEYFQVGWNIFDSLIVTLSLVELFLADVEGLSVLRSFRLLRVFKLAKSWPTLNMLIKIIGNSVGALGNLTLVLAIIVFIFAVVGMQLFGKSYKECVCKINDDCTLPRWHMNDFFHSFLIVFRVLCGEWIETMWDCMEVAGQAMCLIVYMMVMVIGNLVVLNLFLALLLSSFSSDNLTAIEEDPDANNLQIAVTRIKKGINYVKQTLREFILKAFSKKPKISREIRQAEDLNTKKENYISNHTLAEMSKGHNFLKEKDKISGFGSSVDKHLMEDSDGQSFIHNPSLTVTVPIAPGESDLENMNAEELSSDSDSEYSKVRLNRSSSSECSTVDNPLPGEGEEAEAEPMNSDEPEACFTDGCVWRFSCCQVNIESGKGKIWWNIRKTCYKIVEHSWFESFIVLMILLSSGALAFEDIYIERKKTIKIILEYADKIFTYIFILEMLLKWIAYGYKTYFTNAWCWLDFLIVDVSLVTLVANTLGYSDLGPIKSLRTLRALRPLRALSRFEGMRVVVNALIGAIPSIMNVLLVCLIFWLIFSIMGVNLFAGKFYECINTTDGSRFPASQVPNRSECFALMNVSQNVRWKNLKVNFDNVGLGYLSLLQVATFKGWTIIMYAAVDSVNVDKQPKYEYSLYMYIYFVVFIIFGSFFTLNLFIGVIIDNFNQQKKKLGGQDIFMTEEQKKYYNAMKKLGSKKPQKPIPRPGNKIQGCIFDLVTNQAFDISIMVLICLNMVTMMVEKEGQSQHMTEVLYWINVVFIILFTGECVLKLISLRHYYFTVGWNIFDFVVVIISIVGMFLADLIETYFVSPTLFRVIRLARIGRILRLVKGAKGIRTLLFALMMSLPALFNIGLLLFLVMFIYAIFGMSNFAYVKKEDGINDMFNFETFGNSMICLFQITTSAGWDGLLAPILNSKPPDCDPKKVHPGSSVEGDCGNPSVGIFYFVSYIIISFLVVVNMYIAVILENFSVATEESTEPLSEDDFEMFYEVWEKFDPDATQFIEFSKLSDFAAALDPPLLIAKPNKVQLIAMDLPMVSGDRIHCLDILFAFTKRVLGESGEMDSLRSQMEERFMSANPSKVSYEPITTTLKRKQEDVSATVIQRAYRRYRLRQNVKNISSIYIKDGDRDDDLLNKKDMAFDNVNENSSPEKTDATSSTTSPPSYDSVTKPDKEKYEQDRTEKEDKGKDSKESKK

[4] = biological target: Sodium channel protein type 4 subunit alpha (Homo sapiens, UniProt P35499); experiment: Inhibition of human Nav1.4 expressed in HEK293 cells at holding potential of -125 mV […] by patchxpress-based electrophysiology assay; format: cell-based
[5] = biological target: Sodium channel protein type 8 subunit alpha (Homo sapiens, UniProt Q9UQD0); experiment: Inhibition of human Nav1.6 expressed in HEK293 cells at holding potential of -125 mV […] by patchxpress-based electrophysiology assay; format: cell-based
[6] = biological target: Sodium channel protein type 5 subunit alpha (Homo sapiens, UniProt Q14524); experiment: Inhibition of human Nav1.5 expressed in HEK293 cells at holding potential of […] after 10 mins by patchxpress-based electrophysiology assay; format: cell-based
[7] = biological target: Sodium channel protein type 10 subunit alpha (Homo sapiens, UniProt Q9Y5Y9); experiment: Inhibition of human Nav1.8 expressed in HEK293 cells after 10 mins by patchxpress-based electrophysiology; format: cell-based
[8] = biological target: T1, Sodium channel protein type 9 subunit alpha (Mus musculus, UniProt Q62205); experiment: Inhibition of mouse Nav1.7 expressed in HEK293 cells after 10 mins by patchxpress-based electrophysiology; format: cell-based
T1 sequence (Q62205 whole entry): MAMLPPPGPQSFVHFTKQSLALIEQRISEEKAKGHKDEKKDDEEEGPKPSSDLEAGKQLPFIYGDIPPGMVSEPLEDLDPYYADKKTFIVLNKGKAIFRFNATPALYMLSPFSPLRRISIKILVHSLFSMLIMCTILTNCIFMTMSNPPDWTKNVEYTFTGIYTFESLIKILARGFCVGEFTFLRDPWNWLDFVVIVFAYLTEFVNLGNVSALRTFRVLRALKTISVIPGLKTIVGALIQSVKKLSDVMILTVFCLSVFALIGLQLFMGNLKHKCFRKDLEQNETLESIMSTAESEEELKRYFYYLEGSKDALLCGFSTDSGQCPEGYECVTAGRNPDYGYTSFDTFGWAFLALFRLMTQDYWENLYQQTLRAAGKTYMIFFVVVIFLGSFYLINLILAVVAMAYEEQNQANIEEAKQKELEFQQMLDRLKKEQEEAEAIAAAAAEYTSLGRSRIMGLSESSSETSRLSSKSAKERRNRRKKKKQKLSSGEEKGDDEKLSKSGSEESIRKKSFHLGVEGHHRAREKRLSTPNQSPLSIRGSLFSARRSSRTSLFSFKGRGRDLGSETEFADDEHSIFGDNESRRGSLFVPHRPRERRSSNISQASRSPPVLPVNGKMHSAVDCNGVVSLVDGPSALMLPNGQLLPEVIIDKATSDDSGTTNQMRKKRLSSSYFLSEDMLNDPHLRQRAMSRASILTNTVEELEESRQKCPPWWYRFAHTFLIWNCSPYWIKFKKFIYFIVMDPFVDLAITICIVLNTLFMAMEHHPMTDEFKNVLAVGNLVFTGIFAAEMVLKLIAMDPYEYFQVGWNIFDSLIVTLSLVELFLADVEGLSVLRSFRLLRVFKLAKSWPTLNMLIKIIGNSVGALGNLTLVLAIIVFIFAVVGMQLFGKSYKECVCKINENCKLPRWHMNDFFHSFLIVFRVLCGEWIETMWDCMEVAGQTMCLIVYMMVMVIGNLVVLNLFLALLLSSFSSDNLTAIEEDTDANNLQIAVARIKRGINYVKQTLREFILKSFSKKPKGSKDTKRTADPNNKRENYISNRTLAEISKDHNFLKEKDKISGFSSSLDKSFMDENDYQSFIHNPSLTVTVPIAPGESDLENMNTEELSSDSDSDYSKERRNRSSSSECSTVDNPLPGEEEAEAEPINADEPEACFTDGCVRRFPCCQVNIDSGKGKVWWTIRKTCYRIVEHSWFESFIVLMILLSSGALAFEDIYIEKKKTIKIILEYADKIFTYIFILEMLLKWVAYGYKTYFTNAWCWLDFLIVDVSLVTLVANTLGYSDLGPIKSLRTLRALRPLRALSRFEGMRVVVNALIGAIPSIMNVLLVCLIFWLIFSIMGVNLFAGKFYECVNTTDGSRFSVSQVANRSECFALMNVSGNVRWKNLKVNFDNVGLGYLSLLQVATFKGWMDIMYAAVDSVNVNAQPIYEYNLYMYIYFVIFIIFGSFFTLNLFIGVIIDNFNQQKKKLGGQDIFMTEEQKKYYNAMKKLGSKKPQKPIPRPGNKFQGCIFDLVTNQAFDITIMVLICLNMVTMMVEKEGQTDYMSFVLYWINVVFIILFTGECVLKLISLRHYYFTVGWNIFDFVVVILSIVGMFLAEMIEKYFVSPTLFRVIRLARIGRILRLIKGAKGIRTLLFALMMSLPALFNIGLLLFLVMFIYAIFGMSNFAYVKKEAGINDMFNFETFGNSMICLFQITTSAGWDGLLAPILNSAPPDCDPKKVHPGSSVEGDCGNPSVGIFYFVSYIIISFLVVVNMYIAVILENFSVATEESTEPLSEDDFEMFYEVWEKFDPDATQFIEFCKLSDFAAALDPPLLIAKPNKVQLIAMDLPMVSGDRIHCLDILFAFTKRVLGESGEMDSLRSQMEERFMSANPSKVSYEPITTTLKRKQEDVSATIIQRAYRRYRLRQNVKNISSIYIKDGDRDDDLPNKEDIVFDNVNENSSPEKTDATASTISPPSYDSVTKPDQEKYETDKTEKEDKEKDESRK

[9] = biological target: T1, Sodium channel protein type 9 subunit alpha; experiment: Inhibition of Nav1.7 in C57/BL6 mouse DRG neurons assessed as reduction in TTX sensitive sodium channel-mediated currents by whole cell manual patch clamp assay
[10] = AUCt in C57/BL6 mouse at 2 mg/kg, sc by LC-MS/MS analysis; format: ADME, organism-based; settings: in vivo
How it was run: (§1)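 Male C57Bl/6 mice, n = 3 per time point, given a single 2 mg/kg subcutaneous dose. Plasma levels were quantified by LC-MS/MS over time, and pharmacokinetic parameters were derived from the plasma profiles. Data are reported as mean ± SEM for each time point.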

[11] = Apparent […] clearance in C57/BL6 mouse at 2 mg/kg, sc by LC-MS/MS analysis; format: ADME, organism-based; settings: in vivo; how it was run: as §1
[12] = Cmax in C57/BL6 mouse at 2 mg/kg, sc by LC-MS/MS analysis; format: ADME, organism-based; parameters: dose 2 mg/kg, route subcutaneous; settings: in vivo; how it was run: as §1
[13] = MRT in C57/BL6 mouse at 2 mg/kg, sc by LC-MS/MS analysis; format: ADME, organism-based; settings: in vivo; how it was run: as §1
[14] = Half life in C57/BL6 mouse at 2 mg/kg, sc by LC-MS/MS analysis; format: ADME, organism-based; settings: in vivo; how it was run: as §1
[15] = Tmax in C57/BL6 mouse at 2 mg/kg, sc by LC-MS/MS analysis; format: ADME, organism-based; settings: in vivo; how it was run: as §1
Mus musculus [16] = experiment: Volume of distribution at steady state in C57/BL6 mouse at 2 mg/kg, sc by LC-MS/MS analysis; format: ADME, organism-based; settings: in vivo; how it was run: as §1
[17] = Plasma concentration in C57/BL6 mouse at 2 mg/kg, sc after 30 mins by LC-MS/MS analysis; format: ADME, organism-based; settings: in vivo, 0.5 h; how it was run: as §1
Mus musculus [18] = experiment: In vivo inhibition of Nav1.7 in C57/BL6 mouse model of histamine-induced pruritis assessed as reduction in scratching bouts at 0.5 mg/kg, sc dosed 2 hrs before histamine challenge and measured for 15 mins relative to control; format: functional
How it was run: (§2)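 Male C57Bl/6 mice aged 8–10 weeks; nape shaved under 3% isoflurane the day before, with 15 min chamber acclimation. Peptide given sc 2 h before intradermal histamine dichloride (8.15 mM, 100 μL); vehicle was PBS with 1% MSA. Scratch bouts video-recorded for 15 min, blinded scoring; n = 8–10 per group; one-way ANOVA with Dunnett's test versus vehicle.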

Mus musculus [19] = experiment: In vivo inhibition of Nav1.7 in C57/BL6 mouse model of histamine-induced pruritis assessed as reduction in scratching bouts at 1 mg/kg, sc dosed 2 hrs before histamine challenge and measured for 15 mins relative to control; format: functional; how it was run: as §2
Mus musculus [20] = experiment: In vivo inhibition of Nav1.7 in C57/BL6 mouse model of histamine-induced pruritis assessed as reduction in scratching bouts at 2 mg/kg, sc dosed 2 hrs before histamine challenge and measured for 15 mins relative to control; format: functional; how it was run: as §2
[21] = Plasma concentration in C57/BL6 mouse model of histamine-induced pruritis at 0.5 mg/kg, sc; format: ADME, organism-based; settings: in vivo
How it was run: (§3)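 Dosing was 2 h before an intradermal nape injection of histamine (8.15 mM, 100 μL). Scratching was videorecorded for 15 min by blinded experimenters, and peptide plasma concentrations were analysed from the same study.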

[22] = Plasma concentration in C57/BL6 mouse model of histamine-induced pruritis at 1 mg/kg, sc; format: ADME, organism-based; settings: in vivo; how it was run: as §3
[23] = Plasma concentration in C57/BL6 mouse model of histamine-induced pruritis at 2 mg/kg, sc; format: ADME, organism-based; settings: in vivo; how it was run: as §3
[24] = Ratio of plasma concentration in C57/BL6 mouse model of histamine-induced pruritis at 0.5 mg/kg, sc to IC50 for Nav1.7 in C57/BL6 mouse DRG neurons by whole cell manual patch clamp assay; format: ADME, organism-based; settings: in vivo
[25] = Ratio of plasma concentration in C57/BL6 mouse model of histamine-induced pruritis at 1 mg/kg, sc to IC50 for Nav1.7 in C57/BL6 mouse DRG neurons by whole cell manual patch clamp assay; format: ADME, organism-based; settings: in vivo
[26] = Ratio of plasma concentration in C57/BL6 mouse model of histamine-induced pruritis at 2 mg/kg, sc to IC50 for Nav1.7 in C57/BL6 mouse DRG neurons by whole cell manual patch clamp assay; format: ADME, organism-based; settings: in vivo
Mus musculus [27] = experiment: Toxicity in C57/BL6 mouse assessed as effect on locomotor activity at 2 mg/kg, sc by open field assay; format: organism-based; settings: in vivo
Mus musculus [28] = experiment: Toxicity in C57/BL6 mouse assessed as effect on locomotor activity at 1 mg/kg, sc by open field assay; format: organism-based; settings: in vivo

CN(C)CCOC(c1ccccc1)c1ccccc1 [DIPHENHYDRAMINE]
inhibition in vivo at 10 mg/kg (Mus musculus [1]): 89.7%

C#CC[C@H](NC(=O)[C@@H](N)CCC(=O)O)C(=O)N[C@H]1CSSC[C@@H]2NC(=O)[C@@H]3CSSC[C@@H](C(=O)N[C@@H](CCCNC(=N)N)C(=O)N[C@@H](CCCCN)C(=O)N[C@@H](CCC(=O)O)C(=O)N[C@H](C(N)=O)[C@@H](C)CC)NC(=O)[C@H](Cc4c[nH]c5ccc(Br)cc45)NC(=O)[C@H](CC(C)C)NC(=O)[C@H](CCCCN)NC(=O)[C@H](CSSC[C@H](NC(=O)[C@H]([C@@H](C)O)NC(=O)[C@H](Cc4c[nH]c5ccccc45)NC(=O)[C@H](CCCC)NC(=O)[C@H](Cc4c[nH]c5ccccc45)NC(=O)[C@H](CCCCN)NC(=O)[C@H](CCC(N)=O)NC1=O)C(=O)N[C@@H](CC(=O)O)C(=O)N[C@@H](CO)C(=O)N[C@@H](C)C(=O)N[C@@H](CCCNC(=N)N)C(=O)N[C@@H](C)C(=O)N3)NC(=O)[C@H](CCCNC(=N)N)NC(=O)[C@H](CC(C)C)NC(=O)CNC(=O)[C@H](CCC(=O)O)NC2=O
IC50 [2]: > 10000 nM | IC50 [3]: 0.8 nM | IC50 [4]: 104 nM | IC50 [5]: 104 nM | IC50 [6]: 6640 nM | IC50 [7]: > 1000 nM | IC50 [8]: 5.4 nM | IC50 [9]: 5.1 nM | AUC(0-t) [10]: 4.5 µM·h | CL/F [11]: 2 mL/min/kg | Cmax [12]: 1480 nM | MRT [13]: 3.7 h | half-life [14]: 4.95 h | Tmax [15]: 0.5 h | Vdss (Mus musculus [16]): 0.444 L/kg | Drug uptake [17]: Active | inhibition in vivo at 0.5 mg/kg (Mus musculus [18]): 7.3% | inhibition in vivo at 1 mg/kg (Mus musculus [19]): 22.5% | inhibition in vivo at 2 mg/kg (Mus musculus [20]): 88.9% | concentration [21]: 122 nM | concentration [22]: 300 nM | concentration [23]: 535 nM | Ratio [24]: 24 | Ratio [25]: 59 | Ratio [26]: 105 | Activity (Mus musculus [27]): Non-Toxic

C#CC[C@H](N)C(=O)N[C@@H](Cc1ccc(O)cc1)C(=O)N[C@H]1CSSC[C@@H]2NC(=O)[C@@H]3CSSC[C@@H](C(=O)N[C@@H](CCCNC(=N)N)C(=O)N[C@@H](CCCCN)C(=O)N[C@@H](CCC(=O)O)C(=O)N[C@H](C(N)=O)[C@@H](C)CC)NC(=O)[C@H](Cc4c[nH]c5ccccc45)NC(=O)[C@H](CC(C)C)NC(=O)[C@H](CCCCN)NC(=O)[C@H](CSSC[C@H](NC(=O)[C@H]([C@@H](C)O)NC(=O)[C@H](Cc4c[nH]c5ccccc45)NC(=O)[C@H](CCCC)NC(=O)[C@H](Cc4c[nH]c5ccccc45)NC(=O)[C@H](CCCCN)NC(=O)[C@H](CCC(N)=O)NC1=O)C(=O)N[C@@H](CC(=O)O)C(=O)N[C@@H](CO)C(=O)N[C@@H](CCCCN)C(=O)N[C@@H](CCCNC(=N)N)C(=O)N[C@@H](C)C(=O)N3)NC(=O)[C@H](CCCNC(=N)N)NC(=O)[C@H](CC(C)C)NC(=O)CNC(=O)[C@H](CCC(=O)O)NC2=O
IC50 [3]: 0.5 nM | IC50 [6]: 3070 nM | IC50 [7]: > 1000 nM | IC50 [9]: 9 nM | Activity (Mus musculus [19]): inactive | Ratio [25]: 6.5 | Activity (Mus musculus [28]): Non-Toxic
